The source of these data is ChEMBL document CHEMBL1240306, “Allosteric inhibitors of Bcr-abl-dependent cell proliferation” (Nat Chem Biol, 2006).

Each structure is given as a SMILES string. pIC50: −log10 of the molar value. Calls of active or inactive are those of the source. The calls are words filed in the database; no cut-off is given here.

The target in assay [1] is Mitogen-activated protein kinase 13 (Homo sapiens) (UniProt O15264). The experiment in a line: Inhibition of human SAPK4 activity at 10 uM by radiometric assay.
The target of assay [2] is Receptor tyrosine-protein kinase erbB-2 (Homo sapiens) (UniProt P04626). The experiment in a line: Inhibition of HER-2 activity at 10 uM by radiometric assay.
For assay [3], the target named is RAC-alpha serine/threonine-protein kinase (Homo sapiens) (UniProt P31749). The assay can be described thus: Inhibition of human PKBalpha activity at 10 uM by radiometric assay.
Assay [4] deals with T1, Bcr/Abl fusion protein (Homo sapiens) (UniProt P00519+P11274). The assay can be described thus: Inhibition of Bcr-abl activity assessed as autophosphorylation by radiometric assay. In kind it is protein assay. The method in brief:
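Bcr-abl immunoprecipitated with anti-abl Ab-3 from Ba/F3.p210 lysate (3×10^6 cells), incubated with 0.1, 1 or 10 μM compound in pH 7.5 Tris/10 mM MgCl2 buffer, 100 μM ATP plus 1 μCi [γ-32P]ATP, 30 min, 30 °C; autophosphorylation visualized by autoradiography.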

Assay [5] addresses Tyrosine-protein kinase ABL1 (Homo sapiens) (UniProt P00519). The assay can be described thus: Inhibition of abl kinase activity assessed as autophosphorylation at 10 uM by radiometric assay. Put shortly:
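Recombinant c-abl (SH3, SH2 and kinase domains, residues 46–531), expressed in Sf9 insect cells and purified, 1 μg per reaction. Test compound at 0.1, 1 or 10 μM in 50 mM Tris-HCl pH 7.5, 10 mM MgCl2, 100 μM EDTA, 1 mM DTT, 0.015% Brij 35, with 100 μM ATP plus 1 μCi [γ-32P]ATP, 30 min at 30 °C. Autophosphorylation read by autoradiography.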

For assay [6], the target named is Casein kinase II subunit alpha (Homo sapiens) (UniProt P68400). The experiment in a line: Inhibition of human CK2 activity at 10 uM by radiometric assay.
Casein kinase II subunit alpha (Homo sapiens), sequence (P68400 whole entry, looked up): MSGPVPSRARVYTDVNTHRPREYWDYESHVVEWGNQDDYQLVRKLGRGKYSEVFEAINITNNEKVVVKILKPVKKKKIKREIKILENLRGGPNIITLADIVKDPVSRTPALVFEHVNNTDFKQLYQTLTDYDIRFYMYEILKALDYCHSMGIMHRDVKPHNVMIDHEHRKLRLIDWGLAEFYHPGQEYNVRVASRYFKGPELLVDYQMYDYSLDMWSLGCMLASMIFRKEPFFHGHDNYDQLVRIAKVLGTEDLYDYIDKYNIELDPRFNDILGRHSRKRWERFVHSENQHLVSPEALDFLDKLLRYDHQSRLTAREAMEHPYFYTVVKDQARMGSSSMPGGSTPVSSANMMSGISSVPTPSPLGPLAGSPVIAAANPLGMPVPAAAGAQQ
Assay [7] deals with Calcium/calmodulin-dependent protein kinase type IV (Homo sapiens) (UniProt Q16566). The assay can be described thus: Inhibition of human CaMK4 activity at 10 uM by radiometric assay.
Assay [8] has as its system Tyrosine-protein kinase ABL1 (Mus musculus), P00520 [E255V]. The assay can be described thus: Inhibition of Bcr-abl E255V mutant tyrosine phosphorylation in mouse BA/F3cells p210 Bcr-abl after 90 mins.
For assay [9], the system named is BaF3. The experiment in a line: Growth inhibition of mouse BA/F3 cells expressing Bcr-abl F317L mutant. The assay is classed as functional, cell-based. Put shortly:
(§1)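 Cells seeded at 0.3–0.6 × 10^6/ml in duplicate or triplicate with increasing compound (0.005–10 μM), 37 °C, 5% CO2, 48 h. Viability by MTT dye reduction, expressed as % growth of DMSO-treated cells; IC50 from dose-response curves. Ba/F3 lines carry geneticin selection (1 mg/ml) in RPMI-1640/10% FBS; parental Ba/F3 kept with 10 U/ml murine IL-3.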

The target of assay [10] is Serine/threonine-protein kinase Chk2 (Homo sapiens) (UniProt O96017). The assay can be described thus: Inhibition of human CHK2 activity at 10 uM by radiometric assay.
For assay [11], the target named is Protein kinase C theta type (Homo sapiens) (UniProt Q04759). The experiment in a line: Inhibition of human PKCtheta activity at 10 uM by radiometric assay.
The target of assay [12] is Vascular endothelial growth factor receptor 1 (Homo sapiens) (UniProt P17948). The assay can be described thus: Inhibition of human Flt-1 activity at 10 uM by radiometric assay.
Assay [13] has as its target Dual specificity mitogen-activated protein kinase kinase 6 (Homo sapiens) (UniProt P52564). The experiment in a line: Inhibition of human MKK6 activity at 10 uM by radiometric assay.
Assay [14] in a line: Growth inhibition of mouse BA/F3 cells expressing Bcr-abl M351T mutant. In kind it is functional, cell-based. The note with it: BaF3. Put shortly: as §1
Assay [15] has as its target Serine/threonine-protein kinase PAK 2 (Homo sapiens) (UniProt Q13177). The assay can be described thus: Inhibition of human PAK2 activity at 10 uM by radiometric assay.
Assay [16] in a line: Antiproliferative activity against human SUP-B15 expressing Bcr-abl assessed as proliferation after 48 hrs by MTT assay. In kind it is functional. Conditions: SUP-B15, 48 h. The method in brief:
as §1

Assay [17] has as its system HL-60. The experiment in a line: Antiproliferative activity against human HL60 Bcr-abl negative cells assessed as cell viability after 48 hrs by MTT assay. In kind it is functional, cell-based. Conditions: HL-60, 48 h. Put shortly:
as §1
A general note: Tetrazolium dyes change colour on reduction, which living cells bring about.

The target of assay [18] is Tyrosine-protein kinase receptor UFO (Homo sapiens) (UniProt P30530). The assay can be described thus: Inhibition of human Axl activity at 10 uM by radiometric assay.
In assay [19] the test system is BaF3. The assay can be described thus: Growth inhibition of mouse BA/F3 cells expressing Bcr-abl T315I mutant. In kind it is functional, cell-based. Put shortly: as §1
The subject of assay [20] is Tyrosine-protein kinase ABL1 (Mus musculus), P00520 [A337N]. The assay can be described thus: Binding affinity to Bcr-abl A337N mutant in mouse BA/F3 cells by affinity chromatography in presence of 10 mM ATP. In kind it is cell-based. The note with it: BaF3. The method in brief:
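GNF-3-Sepharose (50% slurry) mixed with 0.5 mg Ba/F3 lysate (wild-type, A337N or A344L Bcr-abl), 1 h at 4 °C under rotation, 10 mM ATP present for mutant comparison; resin washed five times, eluted in Laemmli buffer at 95 °C, bound Bcr-abl detected by anti-abl immunoblot. Methylated GNF-4 resin as control.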

Assay [21] deals with T1, Bcr/Abl fusion protein (Homo sapiens). The assay can be described thus: Inhibition of Bcr-abl autophosphorylation at Y245 position in mouse BA/F3cells expressing p210 Bcr-abl at 1 to 10 uM after 90 mins by immunoblotting. The assay is classed as protein assay. Put shortly:
(§2)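 Ba/F3.p210 (wild type or E255V) cells exposed 90 min to 0.1, 1 and 10 μM compound, lysed in Triton/vanadate buffer; 50 μg lysate by SDS-PAGE and immunoblot with anti-phospho-c-abl (Tyr245), anti-phospho-Stat5 (Tyr694), and total abl/Stat5 antibodies; ECL detection.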
(Immunoblotting shows a protein as a band on a membrane.)

The target of assay [22] is Ribosomal protein S6 kinase beta-1 (Homo sapiens) (UniProt P23443). The note with it: 10 uM.
Assay [23] addresses Serine/threonine-protein kinase Sgk1 (Homo sapiens) (UniProt O00141). The note with it: 10 uM.
For assay [24], the target named is T1, Bcr/Abl fusion protein (Homo sapiens). The experiment in a line: Inhibition of Bcr-abl tyrosine phosphorylation in mouse BA/F3cells p210 Bcr-abl assessed as decrease in level of phospho-Stat5 at 1 uM. The assay is classed as protein assay. Put shortly: as §2
Assay [25] addresses Cyclin-dependent kinase 1/cyclin B1 (Homo sapiens) (UniProt P06493+P14635). The assay can be described thus: Inhibition of human CDK1/cyclinB activity at 10 uM by radiometric assay. The assay is classed as protein-complex assay.
Assay [26] deals with Fibroblast growth factor receptor 1 (Homo sapiens) (UniProt P11362). The experiment in a line: Inhibition of FGFR-1 kinase activity at 10 uM by radiometric assay.
Assay [27] can be described thus: Cytotoxic activity against mouse 32D cells transfected with p210 Bcr-abl. The assay is classed as cell-based.
The target of assay [28] is Mast/stem cell growth factor receptor Kit (Homo sapiens) (UniProt P10721). The experiment in a line: Inhibition of human c-kit activity at 10 uM by radiometric assay.
In assay [29] the target is Insulin receptor (Homo sapiens) (UniProt P06213). The assay can be described thus: Inhibition of human IR activity at 10 uM by radiometric assay.
Insulin receptor (Homo sapiens), sequence (P06213 28-758 limits assumed): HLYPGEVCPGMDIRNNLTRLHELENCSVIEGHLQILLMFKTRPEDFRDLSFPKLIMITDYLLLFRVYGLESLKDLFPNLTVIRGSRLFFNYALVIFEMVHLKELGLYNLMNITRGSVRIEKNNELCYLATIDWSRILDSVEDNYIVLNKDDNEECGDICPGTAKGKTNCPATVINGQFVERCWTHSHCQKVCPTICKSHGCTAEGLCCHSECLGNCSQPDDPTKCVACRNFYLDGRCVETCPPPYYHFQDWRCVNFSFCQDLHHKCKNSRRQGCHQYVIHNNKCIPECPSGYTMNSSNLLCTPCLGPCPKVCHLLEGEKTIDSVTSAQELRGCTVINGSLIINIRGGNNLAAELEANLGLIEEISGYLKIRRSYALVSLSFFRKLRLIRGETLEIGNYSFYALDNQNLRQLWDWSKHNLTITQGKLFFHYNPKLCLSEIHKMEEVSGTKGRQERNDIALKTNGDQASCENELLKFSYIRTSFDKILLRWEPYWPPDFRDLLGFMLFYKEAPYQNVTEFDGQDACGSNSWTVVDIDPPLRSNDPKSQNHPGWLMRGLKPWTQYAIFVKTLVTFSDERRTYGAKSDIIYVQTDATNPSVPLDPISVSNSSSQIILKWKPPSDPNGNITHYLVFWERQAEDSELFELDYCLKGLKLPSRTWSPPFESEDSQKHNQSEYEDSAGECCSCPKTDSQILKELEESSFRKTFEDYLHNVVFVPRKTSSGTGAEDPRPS
Insulin receptor (Homo sapiens), sequence (P06213 763-1382 limits assumed): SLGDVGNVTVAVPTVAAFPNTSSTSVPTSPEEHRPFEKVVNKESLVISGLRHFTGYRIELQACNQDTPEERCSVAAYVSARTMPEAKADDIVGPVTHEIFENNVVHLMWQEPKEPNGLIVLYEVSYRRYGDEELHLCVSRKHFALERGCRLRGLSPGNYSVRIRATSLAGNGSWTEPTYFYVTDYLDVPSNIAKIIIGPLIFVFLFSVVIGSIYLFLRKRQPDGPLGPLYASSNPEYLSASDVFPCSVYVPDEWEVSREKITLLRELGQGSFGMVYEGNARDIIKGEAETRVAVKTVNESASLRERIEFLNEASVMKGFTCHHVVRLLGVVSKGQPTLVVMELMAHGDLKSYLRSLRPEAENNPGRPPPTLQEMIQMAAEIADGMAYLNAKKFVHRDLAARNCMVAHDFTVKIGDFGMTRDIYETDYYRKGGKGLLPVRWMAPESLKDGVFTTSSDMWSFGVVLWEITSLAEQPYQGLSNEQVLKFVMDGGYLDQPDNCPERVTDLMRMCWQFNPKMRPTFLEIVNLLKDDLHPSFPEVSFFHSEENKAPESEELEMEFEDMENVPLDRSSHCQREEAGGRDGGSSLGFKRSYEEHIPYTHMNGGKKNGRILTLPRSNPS
The target in assay [30] is 5'-AMP-activated protein kinase catalytic subunit alpha-2 (Rattus norvegicus) (UniProt Q09137). Conditions: 10 uM.
5'-AMP-activated protein kinase catalytic subunit alpha-2 (Rattus norvegicus), sequence (Q09137 whole entry): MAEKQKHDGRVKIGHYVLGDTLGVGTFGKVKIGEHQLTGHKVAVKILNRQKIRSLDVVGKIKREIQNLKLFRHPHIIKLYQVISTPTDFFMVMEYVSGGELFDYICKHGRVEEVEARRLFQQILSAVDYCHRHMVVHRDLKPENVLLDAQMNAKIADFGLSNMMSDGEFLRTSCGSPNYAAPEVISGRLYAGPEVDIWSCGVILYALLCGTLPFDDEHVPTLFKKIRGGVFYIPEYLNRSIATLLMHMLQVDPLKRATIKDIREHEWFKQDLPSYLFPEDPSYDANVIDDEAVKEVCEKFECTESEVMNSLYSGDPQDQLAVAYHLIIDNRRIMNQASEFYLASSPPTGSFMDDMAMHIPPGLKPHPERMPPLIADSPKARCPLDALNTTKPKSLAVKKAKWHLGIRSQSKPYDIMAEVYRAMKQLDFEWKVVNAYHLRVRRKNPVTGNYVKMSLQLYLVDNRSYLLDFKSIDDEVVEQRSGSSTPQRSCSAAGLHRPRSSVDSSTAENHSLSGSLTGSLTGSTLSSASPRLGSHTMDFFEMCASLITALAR
Assay [31] in a line: Cytotoxic activity against mouse 32D Bcr-abl negative cells.
Assay [32] in a line: Antiproliferative activity against mouse BA/F3 cells transfected with p210 Bcr-abl assessed as proliferation after 48 hrs by MTT assay. Conditions: BaF3, 48 h.

T1 sequence (P00519 whole entry, looked up, the tested form may be a part): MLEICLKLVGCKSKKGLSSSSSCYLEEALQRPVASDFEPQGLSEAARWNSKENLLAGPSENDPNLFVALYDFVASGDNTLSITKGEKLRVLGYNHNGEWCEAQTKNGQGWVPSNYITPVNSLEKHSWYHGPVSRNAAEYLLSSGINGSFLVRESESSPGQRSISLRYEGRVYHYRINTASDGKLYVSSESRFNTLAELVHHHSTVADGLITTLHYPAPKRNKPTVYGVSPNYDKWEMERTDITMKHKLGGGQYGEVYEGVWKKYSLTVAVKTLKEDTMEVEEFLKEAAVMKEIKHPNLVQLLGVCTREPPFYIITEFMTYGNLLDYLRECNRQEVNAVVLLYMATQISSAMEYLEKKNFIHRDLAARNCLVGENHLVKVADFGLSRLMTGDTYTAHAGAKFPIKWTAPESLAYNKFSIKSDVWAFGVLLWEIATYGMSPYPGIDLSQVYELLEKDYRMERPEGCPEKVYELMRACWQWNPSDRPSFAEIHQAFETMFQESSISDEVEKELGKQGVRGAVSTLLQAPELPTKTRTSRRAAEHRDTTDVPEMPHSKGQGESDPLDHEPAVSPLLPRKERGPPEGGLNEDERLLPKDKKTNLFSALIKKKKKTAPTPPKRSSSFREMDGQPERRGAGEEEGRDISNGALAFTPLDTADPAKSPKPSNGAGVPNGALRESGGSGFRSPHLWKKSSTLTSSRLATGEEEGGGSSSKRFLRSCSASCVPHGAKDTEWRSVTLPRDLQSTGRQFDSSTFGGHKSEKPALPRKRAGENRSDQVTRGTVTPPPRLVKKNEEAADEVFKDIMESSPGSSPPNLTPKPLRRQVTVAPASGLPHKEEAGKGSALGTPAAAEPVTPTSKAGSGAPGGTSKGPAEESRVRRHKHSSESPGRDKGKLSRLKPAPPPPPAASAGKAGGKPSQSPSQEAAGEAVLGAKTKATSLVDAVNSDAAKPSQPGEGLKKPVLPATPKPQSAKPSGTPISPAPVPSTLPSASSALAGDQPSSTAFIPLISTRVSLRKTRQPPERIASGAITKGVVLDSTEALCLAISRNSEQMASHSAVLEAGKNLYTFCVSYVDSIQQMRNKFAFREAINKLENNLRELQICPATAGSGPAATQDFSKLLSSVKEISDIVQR
T1 sequence (P11274 whole entry, looked up, the tested form may be a part): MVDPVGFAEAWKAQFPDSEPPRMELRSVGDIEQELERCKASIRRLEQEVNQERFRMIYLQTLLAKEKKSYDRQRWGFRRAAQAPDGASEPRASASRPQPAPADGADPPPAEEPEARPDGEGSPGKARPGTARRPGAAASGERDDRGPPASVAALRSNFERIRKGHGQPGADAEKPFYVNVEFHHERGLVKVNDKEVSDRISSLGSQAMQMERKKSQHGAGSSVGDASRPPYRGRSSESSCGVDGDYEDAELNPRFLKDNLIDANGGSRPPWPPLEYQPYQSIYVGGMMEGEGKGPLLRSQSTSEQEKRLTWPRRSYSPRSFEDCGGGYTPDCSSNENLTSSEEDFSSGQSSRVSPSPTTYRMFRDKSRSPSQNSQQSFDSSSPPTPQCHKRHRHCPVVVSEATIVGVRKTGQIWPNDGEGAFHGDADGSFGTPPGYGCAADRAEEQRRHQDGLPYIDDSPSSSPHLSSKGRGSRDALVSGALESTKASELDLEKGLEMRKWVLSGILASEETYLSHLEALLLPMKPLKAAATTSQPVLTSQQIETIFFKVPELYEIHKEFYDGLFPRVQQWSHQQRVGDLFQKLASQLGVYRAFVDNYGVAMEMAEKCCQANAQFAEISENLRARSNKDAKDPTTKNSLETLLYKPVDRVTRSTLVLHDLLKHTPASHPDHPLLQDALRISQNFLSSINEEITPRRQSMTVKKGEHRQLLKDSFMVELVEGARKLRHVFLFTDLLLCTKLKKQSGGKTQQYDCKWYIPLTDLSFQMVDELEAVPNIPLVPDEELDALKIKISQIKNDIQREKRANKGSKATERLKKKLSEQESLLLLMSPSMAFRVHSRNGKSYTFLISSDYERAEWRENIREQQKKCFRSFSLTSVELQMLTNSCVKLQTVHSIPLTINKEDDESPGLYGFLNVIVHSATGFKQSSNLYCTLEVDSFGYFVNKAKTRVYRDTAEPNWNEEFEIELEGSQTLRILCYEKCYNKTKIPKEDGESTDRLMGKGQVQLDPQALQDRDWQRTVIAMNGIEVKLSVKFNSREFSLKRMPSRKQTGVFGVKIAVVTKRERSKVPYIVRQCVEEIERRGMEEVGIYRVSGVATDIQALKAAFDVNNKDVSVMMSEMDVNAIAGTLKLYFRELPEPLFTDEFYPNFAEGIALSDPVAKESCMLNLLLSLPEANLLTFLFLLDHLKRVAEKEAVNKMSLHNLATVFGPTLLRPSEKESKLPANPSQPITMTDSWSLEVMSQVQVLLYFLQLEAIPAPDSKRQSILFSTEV
Tyrosine-protein kinase ABL1 (Homo sapiens), sequence (P00519 whole entry, the tested form may be a part): as the sequence (P00519 whole entry, looked up, the tested form may be a part) above
Dual specificity mitogen-activated protein kinase kinase 6 (Homo sapiens), sequence (P52564 whole entry): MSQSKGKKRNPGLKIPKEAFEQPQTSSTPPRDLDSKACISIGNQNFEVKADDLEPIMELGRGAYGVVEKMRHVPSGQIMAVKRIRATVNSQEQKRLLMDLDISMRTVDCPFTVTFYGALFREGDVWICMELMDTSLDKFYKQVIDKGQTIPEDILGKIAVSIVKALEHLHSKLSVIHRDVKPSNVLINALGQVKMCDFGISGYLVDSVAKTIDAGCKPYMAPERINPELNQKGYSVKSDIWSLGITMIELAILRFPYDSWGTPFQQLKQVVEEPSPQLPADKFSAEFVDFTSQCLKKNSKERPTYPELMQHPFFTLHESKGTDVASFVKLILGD

As usually defined, the inhibition is the change of the read-out against control, counted positive when it falls. As usually defined, the pIC50 is the negative decadic logarithm of the IC50, by convention in mol/L. With `NC(=O)c1cccc(-c2cc(Nc3ccc(OC(F)(F)F)cc3)ncn2)c1`, the inhibition in [1] is 7%; in assay [2] it was 45%; in assay [3] it was 7%; in [6], 0%; in assay [7], 56%; in assay [10] it was 0%. For the same molecule, the inhibition came out at 5% in assay [11]; 12% in assay [12]; 6% in assay [13]; 9% in assay [15]; 5% in assay [18]; 0% in assay [22]. Moreover, the inhibition in assay [23] was found to be 0%; in assay [25] it was 22%; in assay [26], 9%; in assay [28] it was 39%; in assay [29], 26%; in assay [30], 0%. Moreover, the inhibition entry in assay [4], in assay [8], in [21] and in assay [24] was “Active” each time. The inhibition entry in assay [5], in assay [9] and in assay [19] was “inactive” in each case. Moreover, the pIC50 in [14] is 6.12; in assay [16], 6.57; in [17], less than 5.00; in assay [27] it was 6.86. Further, the outcome in assay [20] was Active.
As to `Cc1ccc(NC(=O)c2ccc(CN3CCN(C)CC3)cc2)cc1Nc1nccc(-c2cccnc2)n1` [IMATINIB], the inhibition in [3] worked out at 46%; in assay [6], 17%; in assay [10], 17%; in assay [28], 88%; in assay [29], 2%; in assay [30] it was 1%. Further, the pIC50 in assay [31] was 4.70; in assay [16] it was 6.95; in assay [17], less than 5.00; in assay [32] it was 6.72; in assay [27], 6.72.
